The text below walks through data of publication PMC2989669 (Bioorganic & medicinal chemistry letters, 2010).

SMILES strings stand for the structures. A value given as a limit tells only on which side of the number the result lay.

The target of assay [1] is T1, MIF-CD74 binding (Homo sapiens, UniProt P14174).
T1 sequence (P14174 2-115 limits assumed): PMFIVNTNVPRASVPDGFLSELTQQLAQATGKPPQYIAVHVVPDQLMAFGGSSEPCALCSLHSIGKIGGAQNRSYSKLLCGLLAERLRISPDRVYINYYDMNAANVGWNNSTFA
Description: MIF-CD74 binding assay. To be noted: for IC50 or max % inhib CD74 (result in words): MIF-CD74 binding assay.

Assay [2] concerns the target T2, human MIF (Homo sapiens, UniProt P14174).
T2 sequence (P14174 2-115 limits assumed): T1 sequence (P14174 2-115 limits assumed)
Description: MIF tautomerase assay using 4-hydroxyphenylpyruvate. Type of assay: biochemical. To be noted: for IC50 or max % inhib 4-HPP (result in words): tautomerase assay. The method, boiled down: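 Recombinant human MIF; tautomerase activity measured with 4-hydroxyphenylpyruvate (4-HPP) as substrate. Test compounds were run from 1 nM to 1 mM. IC50 was reported. Where inhibition plateaued below 50%, the maximum percent inhibition was reported instead.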

For assay [3], the system named is MIF-dependent ERK1/2 phosphorylation. Description: MIF-dependent ERK1/2 phosphorylation in human fibroblasts. The settings on record: human primary fibroblasts, MIF […] trimer, compound 8 nM, 30 min. The assay is classed as cell-based.
For assay [4], the system named is MIF tautomerase. The settings on record: cited from earlier work.

In general, IC50 refers to the concentration that inhibits the measured activity by half. As for `Oc1ccc(-c2cn(Cc3ccccc3)nn2)cc1` [3a], the IC50 in assay [1] was greater than 1000 µM. On the same count and under the same terms, in the case of `Cc1ccccc1Cn1cc(-c2ccc(O)cc2)nn1` [3b] it was greater than 1000 µM; in that of `Cc1cccc(Cn2cc(-c3ccc(O)cc3)nn2)c1` [3c], greater than 1000 µM. Regarding `COc1ccccc1Cn1cc(-c2ccc(O)cc2)nn1` [3d], the “IC50 or max % inhib CD74 (result in words)” value (“IC50 or max % inhib CD74” for short) in assay [1] was “Agon”. For the same compound, the “IC50 or max % inhib 4-HPP (result in words)” value (“IC50 or max % inhib 4-HPP” for short) in assay [2] is on record as “Agon”. Further, the “effect on MIF-dependent ERK1/2 phosphorylation” value (from here on “effect”) in assay [3] is on record as “enhances ERK1/2 phosphorylation”. `COc1ccc(Cn2cc(-c3ccc(O)cc3)nn2)cc1` [3f] returned an IC50 in assay [1] greater than 1000 µM. As for `COc1cccc(Cn2cc(-c3ccc(O)cc3)nn2)c1OC` [3g], the half-maximal inhibitory concentration (IC50) in assay [1] and in assay [2] was roughly 1 µM throughout. Further, the “effect” value in assay [3] is recorded as “strongly inhibits”. Take `COC(=O)c1cccc(Cn2cc(-c3ccc(O)cc3)nn2)c1` [3h]: the IC50 in assay [1] and in assay [2] was roughly 1 µM in each case. `O=C(O)c1cccc(Cn2cc(-c3ccc(O)cc3)nn2)c1` [3i] returned a half-maximal inhibitory concentration (IC50) in assay [1] greater than 1000 µM. As to `Oc1ccc(-n2cc(Cc3cccc(O)c3)nn2)cc1` [4d], the IC50 in assay [1] and in assay [2] was greater than 1000 µM each time. For the compound `COc1cccc(Cc2cn(-c3ccc(O)cc3)nn2)c1OC` [4i], the IC50 in assay [1] was greater than 1000 µM. For the compound `Oc1ccc(-n2cc(-c3cccnc3)nn2)cc1` [5a], the “IC50 or max % inhib CD74” value in assay [1] is given as “Agon”. Besides, the “IC50 or max % inhib 4-HPP” value in assay [2] is “Agon”. Further, the “effect” value in assay [3] is reported as “enhances ERK1/2 phosphorylation”. With `Oc1ccc(-n2cc(-c3cccc4ccccc34)nn2)cc1` [5b], in assay [1], the IC50 was greater than 1000 µM. For the compound `Oc1ccc(-n2cc(-c3cncc4ccccc34)nn2)cc1` [5c], the “IC50 or max % inhib CD74” value in assay [1] is on record as “Agon”. Further, the “IC50 or max % inhib 4-HPP” value in assay [2] is “Agon”. The “effect” value in assay [3] was “enhances ERK1/2 phosphorylation”. For the compound `CCOC(=O)c1cc2ccc(O)cc2oc1=O` [compound 1], the “tautomerase inhibition (reported potency)” value in assay [4] is 7 µM. In the case of `COC(=O)CC1CC(c2ccc(O)cc2)=NO1` (stereo not shown) [compound 2], the “tautomerase inhibition (reported potency)” value in assay [4] was 7 µM.
